Experiment [1] concerns the target Adenosylhomocysteinase (Homo sapiens, UniProt P23526). Briefly: Inhibition of recombinant human S-adenosyl-L-homocysteine hydrolase assessed as hydrolysis of AdoHcy after 8 mins by HPLC analysis. The essentials: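 Human recombinant enzyme (50 ng) added after test compound to 10 μM AdoHcy plus adenosine deaminase (4 units) in 50 mM phosphate buffer pH 7.2 with 1 mM EDTA. Incubated at 37 °C for 8 min, then stopped with 1 mol/L perchloric acid and centrifuged at 4 °C. Read-out is AdoHcy hydrolysis activity. IC50 given as mean ± standard error of triplicate determinations.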

The target of experiment [2] is T1, Adenosylhomocysteinase (Rattus norvegicus, UniProt P10760).
T1 sequence (P10760 whole entry): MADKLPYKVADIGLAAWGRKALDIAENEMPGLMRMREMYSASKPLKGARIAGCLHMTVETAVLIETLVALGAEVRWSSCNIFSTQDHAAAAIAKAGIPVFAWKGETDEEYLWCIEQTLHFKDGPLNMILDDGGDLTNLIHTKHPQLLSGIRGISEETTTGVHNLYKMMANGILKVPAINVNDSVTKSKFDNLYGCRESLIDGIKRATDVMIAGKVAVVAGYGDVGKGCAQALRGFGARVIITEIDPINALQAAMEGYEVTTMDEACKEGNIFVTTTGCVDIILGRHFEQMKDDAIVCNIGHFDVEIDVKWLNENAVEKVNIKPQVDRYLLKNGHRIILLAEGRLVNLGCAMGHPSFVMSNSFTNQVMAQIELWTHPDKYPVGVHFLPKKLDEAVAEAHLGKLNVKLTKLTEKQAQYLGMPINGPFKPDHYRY
Briefly: Reversible inhibition of rat liver S-adenosyl-L-homocysteine hydrolase. Format: tissue-based.

Our source for the IC50, inhibition and Ki values is ChEMBL document CHEMBL3596133, “Discovery and structural analyses of S-adenosyl-L-homocysteine hydrolase inhibitors based on non-adenosine analogs” (Bioorg Med Chem, 2015).

The term IC50 denotes the concentration that inhibits the measured activity by half. For orientation: Ki means the equilibrium dissociation constant of an inhibitor or competing ligand from its target.

The structures appear in SMILES notation. Activity calls are given as the source filed them. The calls are words filed in the database; no cut-off is given here.

As for `CN(C(=O)CN(CC(=O)NC1CCCN(C(=O)OC(C)(C)C)C1)c1cc(Cl)ccc1Oc1ccc(Cl)cc1)C1Cc2ccccc2C1` (stereo unspecified), the half-inhibitory concentration (IC50) at Adenosylhomocysteinase [1] stood at 1.2 µM.

Take `CN(C(=O)CN(CC(=O)NC1CCNC1)c1cc(Cl)ccc1Oc1ccc(Cl)cc1)C1Cc2ccccc2C1` (stereo unspecified): the inhibition entry on Adenosylhomocysteinase [1] is “Active”.

`Nc1ncnc2c1ncn2CC(O)CO` (stereo unspecified) showed an inhibition constant Ki on Adenosylhomocysteinase [2] of 1 µM. In the case of `CC(C)N(CCNC(=O)CN(CC(=O)N(C)C1Cc2ccccc2C1)c1cc(Cl)ccc1Oc1ccc(Cl)cc1)C(=O)OC(C)(C)C`, the IC50 at Adenosylhomocysteinase [1] worked out at 0.049 µM. `CN(C(=O)CN(CC(=O)NC[C@@H]1CCCN1C(=O)OC(C)(C)C)c1cc(Cl)ccc1Oc1ccc(Cl)cc1)C1Cc2ccccc2C1`: the IC50 on Adenosylhomocysteinase [1] was 0.11 µM. As for `CN(C(=O)CN(CC(=O)NC[C@H]1CCCN1C(=O)OC(C)(C)C)c1cc(Cl)ccc1Oc1ccc(Cl)cc1)C1Cc2ccccc2C1`, at Adenosylhomocysteinase [1], the IC50 worked out at 0.6 µM.

Take `CN(C(=O)CN(CC(=O)NC1CCCNC1)c1cc(Cl)ccc1Oc1ccc(Cl)cc1)C1Cc2ccccc2C1` (stereo unspecified): the inhibition result on Adenosylhomocysteinase [1] was “Active”. For `O=C(CN(CC(=O)N1CCCc2ccccc21)c1cc(Cl)ccc1Oc1ccc(Cl)cc1)NCCN1CCCC1`, the 50% inhibitory concentration (IC50) on Adenosylhomocysteinase [1] came to 2.3 µM. Consider `CN(C(=O)CN(CC(=O)NCC1CCCCN1C(=O)OC(C)(C)C)c1cc(Cl)ccc1Oc1ccc(Cl)cc1)C1Cc2ccccc2C1` (stereo unspecified), for which, at Adenosylhomocysteinase [1], the half-inhibitory concentration (IC50) was 0.15 µM. For the compound `CN(C(=O)CN(CC(=O)NCCN1CCCC1)c1cc(Cl)ccc1Oc1ccc(Cl)cc1)C1CCNCC1`, on Adenosylhomocysteinase [1], the IC50 was above 100 µM. With `CCN(C(=O)CN(CC(=O)NCCN1CCCC1)c1cc(Cl)ccc1Oc1ccc(Cl)cc1)C1Cc2ccccc2C1`, the IC50 on Adenosylhomocysteinase [1] came out at 0.64 µM. On the same count and under the same terms, next, `CCN(CCNC(=O)CN(CC(=O)N(C)C1Cc2ccccc2C1)c1cc(Cl)ccc1Oc1ccc(Cl)cc1)C(=O)OC(C)(C)C`: 0.06 µM; `CN(CCNC(=O)CN(CC(=O)N(C)C1Cc2ccccc2C1)c1cc(Cl)ccc1Oc1ccc(Cl)cc1)C(=O)OC(C)(C)C`: 0.07 µM; `CN(C(=O)CN(CC(=O)NC1CCN(C(=O)OC(C)(C)C)C1)c1cc(Cl)ccc1Oc1ccc(Cl)cc1)C1Cc2ccccc2C1` (stereo unspecified): 1.5 µM.

Take `CCNCCNC(=O)CN(CC(=O)N(C)N1Cc2ccccc2C1)c1cc(Cl)ccc1Oc1ccc(Cl)cc1`: the half-maximal inhibitory concentration (IC50) at Adenosylhomocysteinase [1] was found to be 0.0085 µM. Still for that read-out and setting: next, `CN(CCN1CCCC1)C(=O)CN(CC(=O)N(C)C1Cc2ccccc2C1)c1cc(Cl)ccc1Oc1ccc(Cl)cc1`: above 100 µM.
